Test results reported in ChEMBL document CHEMBL3046036, “Bioactivity of the fungal metabolite (8R,16R)-(-)-pyrenophorin on graminaceous plants” (J Agric Food Chem, 2005).

What was measured:
Details in all cases: in vivo
[1] = tested on: Hordeum vulgare; test: Effect on chlorophyll content in Hordeum vulgare (barley) assessed as chlorophyll dissipation rate at 20 degC and 12 hr photoperiod at 320 uM relative to control; type: ADME, organism-based
Method in brief: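 Leaf sections were treated with 320 µM metabolite and incubated in the dark at 20 °C, with 16 tubes per treatment. Every 12 h, segments from one tube were split into four tubes and extracted in DMSO at 65 °C for 30 min. Extracts were read at A665, tissue was dried at 105 °C and weighed, and chlorophyll was expressed as A665 per g dry weight.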

[2] = tested on: Avena fatua; test: Effect on chlorophyll content in Avena fatua assessed as chlorophyll dissipation rate at 20 degC in the dark at 320 uM relative to control
[3] = tested on: Avena sativa; test: Effect on chlorophyll content in Avena sativa assessed as chlorophyll dissipation rate at 20 degC in the dark at 320 uM relative to control
[4] = tested on: Avena sterilis; test: Effect on chlorophyll content in Avena sterilis assessed as chlorophyll dissipation rate at 20 degC in the dark at 320 uM relative to control
[5] = tested on: Triticum aestivum; test: Effect on chlorophyll content in Triticum aestivum (wheat) assessed as chlorophyll dissipation rate at 20 degC in the dark at 320 uM relative to control

Measured: Activity

C[C@@H]1CC[C@H](O)/C=C/C(=O)O[C@H](C)CC[C@H](O)/C=C/C(=O)O1 [(5S,8R,13S,16R)-(-)-PYRENOPHOROL]
Non-toxic: [1] | [2] | [3] | [4] | [5]
